Measurements collected from several papers.
Compare with care: the assays were run in different laboratories. Values after ≈ are worked out from the molar mass of the structure shown.
Organism: Candida albicans

CCCCCCCOc1c(OC)cc(NC(C)CCCN)c2nc(C(C)(C)C)ccc12 (stereo not shown)  MFC (microbial killing; ATCC90028): 10 µg/mL
O=C(CCCCCCCCCC[P+](c1ccccc1)(c1ccccc1)c1ccccc1)Nc1ccc(O)c(O)c1.[Br-]  MIC (microbial growth, broth dilution; ATCC90028; 24 h): 32 µg/mL
C[C@@H]1[C@H](O)[C@@H](C)/C=C/C=C/C=C/C=C/C=C/C=C/C=C/[C@H](O[C@@H]2O[C@H](C)[C@@H](O)[C@H](N)[C@@H]2O)C[C@@H]2O[C@](O)(C[C@@H](O)C[C@@H](O)[C@H](O)CC[C@@H](O)C[C@@H](O)CC(=O)O[C@H]1C)C[C@H](O)[C@H]2C(=O)O  inhibition zone (microbial growth, disc diffusion; 35 µg/disc): 11 mm
C#CCCCCCCCCCCCC(O)CC(O)CO (stereo not shown)  IC50 (microbial growth, broth dilution; ATCC90028): > 200 µg/mL
C[C@@H]1[C@H](O)[C@@H](C)/C=C/C=C/C=C/C=C/C=C/C=C/C=C/[C@H](O[C@@H]2O[C@H](C)[C@@H](O)[C@H](N)[C@@H]2O)C[C@@H]2O[C@](O)(C[C@@H](O)C[C@@H](O)[C@H](O)CC[C@@H](O)C[C@@H](O)CC(=O)O[C@H]1C)C[C@H](O)[C@H]2C(=O)O  inhibition zone (microbial growth; 1000 µg/mL): 21 mm
O=C(Cc1cc(O)c(O)c(O)c1)NCCCCCCCC[P+](c1ccccc1)(c1ccccc1)c1ccccc1.[Br-]  MIC (microbial growth, broth dilution; ATCC90028; 24 h): > 32 µg/mL
Cc1cc(N)c2ccccc2[n+]1CCCCCCCCCC[n+]1c(C)cc(N)c2ccccc21  inhibition zone (microbial growth, disc diffusion; 50 µg/disc): 13 mm
C[C@@H]1[C@H](O)[C@@H](C)/C=C/C=C/C=C/C=C/C=C/C=C/C=C/[C@H](O[C@@H]2O[C@H](C)[C@@H](O)[C@H](N)[C@@H]2O)C[C@@H]2O[C@](O)(C[C@@H](O)C[C@@H](O)[C@H](O)CC[C@@H](O)C[C@@H](O)CC(=O)O[C@H]1C)C[C@H](O)[C@H]2C(=O)O  IC50 (microbial growth; ATCC90028): 0.25 µg/mL (≈ 0.271 µM)
C[C@@H]1[C@H](O)[C@@H](C)/C=C/C=C/C=C/C=C/C=C/C=C/C=C/[C@H](O[C@@H]2O[C@H](C)[C@@H](O)[C@H](N)[C@@H]2O)C[C@@H]2O[C@](O)(C[C@@H](O)C[C@@H](O)[C@H](O)CC[C@@H](O)C[C@@H](O)CC(=O)O[C@H]1C)C[C@H](O)[C@H]2C(=O)O  MFC (microbial killing; ATCC90028): 1.35 µM
C[C@@H]1[C@H](O)[C@@H](C)/C=C/C=C/C=C/C=C/C=C/C=C/C=C/[C@H](O[C@@H]2O[C@H](C)[C@@H](O)[C@H](N)[C@@H]2O)C[C@@H]2O[C@](O)(C[C@@H](O)C[C@@H](O)[C@H](O)CC[C@@H](O)C[C@@H](O)CC(=O)O[C@H]1C)C[C@H](O)[C@H]2C(=O)O  IC50 (microbial growth, broth dilution; ATCC90028): 0.27 µg/mL (≈ 0.292 µM)
O=C(O)c1cn(C2CC2)c2cc(N3CCNCC3)c(F)cc2c1=O  MIC (microbial growth, broth dilution): 12.5 µM
C#CCCCCCCCCC=CCC(O)CC(O)CO (stereo not shown)  IC50 (microbial growth, broth dilution; ATCC90028): > 8 µg/mL
Clc1ccccc1C(c1ccccc1)(c1ccccc1)n1ccnc1  inhibition zone (microbial growth, disc diffusion; 100 µg/mL): 21 mm
